Assay results published in ChEMBL document CHEMBL1926565, “Synthesis, antiproliferative activities and telomerase inhibition evaluation of novel asymmetrical 1,2-disubstituted amidoanthraquinone derivatives” (Eur J Med Chem, 2012).

Experiments:
OVCAR-8 = experiment: Cytotoxicity against human OVCAR8 cells assessed as cellular growth at 10 uM; assay type: functional
Outline: (§1)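 Single-dose screen run by the NCI across its 60-human-tumour-cell-line panel; growth recorded for each cell line.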

SN12C = experiment: Cytotoxicity against human SN12C cells assessed as cellular growth at 10 uM; assay type: functional
UO-31 = experiment: Cytotoxicity against human UO31 cells assessed as cellular growth at 10 uM; assay type: functional
DU-145 = experiment: Cytotoxicity against human DU145 cells assessed as cellular growth at 10 uM; assay type: functional; outline: as §1
T47D = experiment: Cytotoxicity against human T47D cells assessed as cellular growth at 10 uM; assay type: functional
PC-3 = experiment: Cytotoxicity against human PC3 cells after 48 hrs by SRB assay; assay type: functional, cell-based; settings: PC-3, 48 h
Outline: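 PC-3 cells grown in RPMI1640 with 10% FBS at 37 °C, 5% CO₂. Seeded in medium with 5% FBS; after 24 h, one plate fixed with 10% TCA as T₀. Compound or 0.1% DMSO vehicle added for 48 h, then TCA fixation and 0.4% SRB in 1% acetic acid. Dye solubilized in 10 mM Trizma base, absorbance read at 515 nm. IC50 is the concentration giving 50% reduction of the protein gain in controls.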

NCI-H460 = experiment: Cytotoxicity against human NCI-H460 cells assessed as cellular growth at 10 uM; assay type: functional; outline: as §1
HCT-116 = experiment: Cytotoxicity against human HCT116 cells assessed as cellular growth at 10 uM; assay type: functional; outline: as §1
HCT-15 = experiment: Cytotoxicity against human HCT15 cells assessed as cellular growth at 10 uM; assay type: functional; outline: as §1
HT-29 = experiment: Cytotoxicity against human HT-29 cells assessed as cellular growth at 10 uM; assay type: functional; outline: as §1
SF-268 = experiment: Cytotoxicity against human SF268 cells assessed as cellular growth at 10 uM; assay type: functional; outline: as §1
U-251 = experiment: Cytotoxicity against human U251 cells assessed as cellular growth at 10 uM; assay type: functional
Malme-3M = experiment: Cytotoxicity against human MALME-3M cells assessed as cellular growth at 10 uM; assay type: functional; outline: as §1
[1] = Growth of human H1299 cells at 100 uM 48 hrs by MTT assay; settings: NCI-H1299, 48 h
MDA-MB-435 = experiment: Cytotoxicity against human MDA-MB-435 cells assessed as cellular growth at 10 uM; assay type: functional; outline: as §1

Structure (SMILES) | Activity (OVCAR-8) [%] | Activity (SN12C) [%] | Activity (UO-31) [%] | Activity (DU-145) [%] | Activity (T47D) [%] | IC50 (PC-3) [µM] | Activity (NCI-H460) [%] | Activity (HCT-116) [%] | Activity (HCT-15) [%] | Activity (HT-29) [%] | Activity (SF-268) [%] | Activity (U-251) [%] | Activity (Malme-3M) [%] | growth, % of control at 100 µM [1] [%] | Activity (MDA-MB-435) [%]
Cc1ccc(C(=O)Nc2ccc3c(c2NC(=O)c2ccc(C)cc2)C(=O)c2ccccc2C3=O)cc1 | 85.43 | 98.59 | 66.54 | 95.93 | 100 | 3.16 | 88.62 | 78.55 | 102.44 | 99.39 | 98.91 | 91.73 | 127.16 | 62 | 
Cc1ccc(C(=O)Nc2c(NC(=O)CN3CCCC3)ccc3c2C(=O)c2ccccc2C3=O)cc1 | 65.02 | 74.82 | 69.24 | 91.52 | 44.33 | 17.6 | 61.05 | 58.46 | 73.22 | 31.34 | 86.17 | 82.17 | 82.24 | 5 | 79.14
